Assays:
Rattus norvegicus [1] = assay: Hypolipidemic activity as percentage decrease in plasma levels of the LDL-cholesterol at 56 uM/kg administered intraperitoneally in rats; format: functional
In short: (§1)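 Hyperlipidemia induced in rats by Triton WR 1339 (200 mg/kg ip, aqueous solution). 1 h later, test agent 56 μmol/kg in saline given ip; controls receive saline alone. Blood is drawn from the aorta 24 h after Triton, and plasma total cholesterol, LDL-cholesterol and triglyceride are determined. Groups of four to six rats; Student's t-test.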

Rattus norvegicus [2] = assay: Hypolipidemic activity as percentage decrease in plasma levels of the cholesterol at 56 uM/kg administered intraperitoneally in rats; format: functional; in short: as §1
Rattus norvegicus [3] = assay: Hypolipidemic activity as percentage decrease in plasma levels of the triglyceride at 56 uM/kg administered intraperitoneally in rats; format: functional; in short: as §1
[4] = In vitro percentage release of nitric oxide.
In short: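 Nitric oxide release measured spectrophotometrically at 540 nm with a commercial kit. Determinations at least in duplicate.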

Rattus norvegicus [5] = assay: Hypolipidemic activity as percentage decrease in plasma levels of the LDL-cholesterol at 168 administered perorally in rats; format: functional
In short: (§2)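 Test agent 168 μmol/kg given orally to rats 3 h before Triton WR 1339 (200 mg/kg ip, aqueous solution). Blood is drawn from the aorta 24 h after Triton, and plasma total cholesterol, LDL-cholesterol and triglyceride are determined. Groups of four to six rats; Student's t-test.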

Rattus norvegicus [6] = assay: Hypolipidemic activity as percentage decrease in plasma levels of the cholesterol at 168 administered perorally in rats; format: functional; in short: as §2
Rattus norvegicus [7] = assay: Hypolipidemic activity as percentage decrease in plasma levels of the triglyceride at 168 administered perorally in rats; format: functional; in short: as §2

| Compound | % release of nitric oxide [4] | Decrease (Rattus norvegicus [1]) [%] | Decrease (Rattus norvegicus [2]) [%] | Decrease (Rattus norvegicus [3]) [%] | Decrease (Rattus norvegicus [5]) [%] | Decrease (Rattus norvegicus [6]) [%] | Decrease (Rattus norvegicus [7]) [%] |
| --- | --- | --- | --- | --- | --- | --- | --- |
| CN1CC(OCCCO[N+](=O)[O-])(c2ccc(-c3ccccc3)cc2)OC2CCCCC21 (stereo not drawn) | 1% | 1 | 23 | 38 |  |  |  |
| CC(C)(Sc1cc(C(C)(C)C)c(O)c(C(C)(C)C)c1)Sc1cc(C(C)(C)C)c(O)c(C(C)(C)C)c1 [PROBUCOL] |  | 18 | 18 | 11 |  |  |  |
| CC(=O)N[C@@H](C(=O)O)C(C)(C)SN=O | 56.7% |  |  |  |  |  |  |

Second part, led by results:

| % release of nitric oxide [4] | Compound | Decrease (Rattus norvegicus [1]) [%] | Decrease (Rattus norvegicus [2]) [%] | Decrease (Rattus norvegicus [3]) [%] | Decrease (Rattus norvegicus [5]) [%] | Decrease (Rattus norvegicus [6]) [%] | Decrease (Rattus norvegicus [7]) [%] |
| --- | --- | --- | --- | --- | --- | --- | --- |
| 4.6% | O=[N+]([O-])OCCCOC1(c2ccc(-c3ccccc3)cc2)CN2CCCCC2CO1 (stereo not drawn) | 25 | 20 | 37 |  |  |  |
| 17.3% | CN1CCOC(OCCCO[N+](=O)[O-])(c2ccc(-c3ccccc3)cc2)C1 (stereo not drawn) | 47 | 63 | 85 | 36 | 40 | 54 |
| 27.2 µM µM-1 | CN1CCOC(OCCCO[N+](=O)[O-])(c2ccccc2)C1 (stereo not drawn) | 43 | 20 | 45 |  |  |  |

Source: ChEMBL document CHEMBL1136011, “Nitric oxide releasing morpholine derivatives as hypolipidemic and antioxidant agents” (J Med Chem, 2002)
